In ChEMBL document CHEMBL4130382, “Novel unsaturated glycyrrhetic acids derivatives: Design, synthesis and anti-inflammatory activity” (Eur J Med Chem, 2017):
Active and inactive are the calls of the source. No cut-off for these calls is given here.

What was measured:
RAW264.7 [1] = assay: Antiinflammatory activity in mouse RAW264.7 cells assessed as inhibition of LPS-induced NO production by measuring nitrite level at 40 uM pretreated for 2 hrs followed by LPS challenge measured after 24 hrs by Griess assay relative to control; assay type: functional
Outline: (§1)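 RAW264.7 cells grown in DMEM with 10% FBS plus penicillin/streptomycin at 37 °C and 5% CO2. Seeded at 1×10^5 cells/well and cultured 20 h. Pretreated 2 h with compounds in serum-free medium, then LPS 1 µg/mL for 24 h. Nitrite read with Griess reagent at 540 nm. Inhibition = (LPS-only − treated)/(LPS-only − medium blank) × 100%. Mean ± SD, n = 3.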

RAW264.7 [2] = assay: Antiinflammatory activity in mouse RAW264.7 cells assessed as inhibition of LPS-induced NO production by measuring nitrite level at 20 uM pretreated for 2 hrs followed by LPS challenge measured after 24 hrs by Griess assay; assay type: functional, cell-based; outline: as §1
[3] = Cytotoxicity against mouse RAW264.7 cells assessed as cell viability at 40 uM after 24 hrs by MTT assay (reference value: 100%); assay type: cell-based; details: read-out: Activity
Outline: (§2)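 RAW264.7 cells seeded at 6×10^3 cells/well and cultured 24 h. Compounds diluted in DMEM for 24 h exposure. MTT 0.5 mg/mL added for 4 h, formazan dissolved in DMSO, OD read at 570 nm. Viability given as % of medium-only blank. Three independent experiments.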

[4] = Cytotoxicity against mouse RAW264.7 cells assessed as cell viability at 20 uM after 24 hrs by MTT assay (reference value: 100%); assay type: cell-based; details: read-out: Activity; outline: as §2
RAW264.7 [5] = assay: Antiinflammatory activity in mouse RAW264.7 cells assessed as inhibition of LPS-stimulated IL-6 production preincubated for 2 hrs followed by LPS stimulaton measured after 24 hrs by ELISA; assay type: functional, cell-based
Outline: (§3)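 Cells at 7×10^4/well cultured 24 h, then pretreated 2 h with 10–40 µM compound. LPS 1 µg/mL added for 24 h. IL-6 and TNF-α measured in supernatant by mouse ELISA kits.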

RAW264.7 [6] = assay: Antiinflammatory activity in mouse RAW264.7 cells assessed as inhibition of LPS-stimulated TNF-alpha production preincubated for 2 hrs followed by LPS stimulaton measured after 24 hrs by ELISA; assay type: functional, cell-based; outline: as §3
[7] = biological target: MAP kinase p38 (Mus musculus) (UniProt P47811+O08911+Q9WUI1+Q9Z1B7); assay: Inhibition of LPS-induced p38 MAPK phosphorylation in mouse RAW264.7 cells at 10 to 40 uM preincubated with compound followed by LPS stimulation measured after 30 mins by Western blot; assay type: cell-based
Outline: (§4)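 Cells at 2×10^6/well cultured 24 h, then given 10–40 µM compound with LPS 1 µg/mL for 30 min; Bay 11-7082 20 µM as control. Lysates in IP buffer with PMSF; equal protein on 12.5% SDS-PAGE, PVDF. Blocked in 5% milk/TBST, primary antibodies to phospho and total JNK, ERK1/2, p38, IκB and p65 at 1:1000 overnight at 4 °C, ECL detection. Mean ± SD, n = 3.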

RAW264.7 [8] = assay: Antiinflammatory activity in mouse RAW264.7 cells assessed as inhibition of LPS-stimulated iNOS production preincubated with compound followed by LPS stimulation measured after 24 hrs by Western blot; assay type: functional, cell-based
Outline: (§5)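 Cells at 2×10^6/well cultured 24 h. Medium replaced with fresh medium containing 10–40 µM compound, or Bay 11-7082 20 µM as NF-κB inhibitor control, plus LPS 1 µg/mL for 24 h. Lysates in IP buffer with 1 mM PMSF; protein by BCA. Equal protein run on 12.5% SDS-PAGE, PVDF, ECL detection for iNOS and COX-2. Mean ± SD, n = 3.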

RAW264.7 [9] = assay: Inhibition of LPS-induced ERK phosphorylation in mouse RAW264.7 cells at 40 uM preincubated with compound followed by LPS stimulation measured after 30 mins by Western blot; assay type: cell-based; outline: as §4
RAW264.7 [10] = assay: Antiinflammatory activity in mouse RAW264.7 cells assessed as inhibition of LPS-stimulated COX-2 production preincubated with compound followed by LPS stimulation measured after 24 hrs by Western blot; assay type: functional, cell-based; outline: as §5
[11] = biological target: Transcription factor p65 (Mus musculus) (UniProt Q04207); assay: Inhibition of LPS-induced NFkappaB p65 nuclear translocation in mouse RAW264.7 cells at 20 to 40 uM preincubated for 1 hr followed by LPS stimulation measured after 3 hrs by DAPI staining-based immunofluorescence assay; assay type: cell-based
Chain of Transcription factor p65 (Mus musculus) (Q04207 whole entry): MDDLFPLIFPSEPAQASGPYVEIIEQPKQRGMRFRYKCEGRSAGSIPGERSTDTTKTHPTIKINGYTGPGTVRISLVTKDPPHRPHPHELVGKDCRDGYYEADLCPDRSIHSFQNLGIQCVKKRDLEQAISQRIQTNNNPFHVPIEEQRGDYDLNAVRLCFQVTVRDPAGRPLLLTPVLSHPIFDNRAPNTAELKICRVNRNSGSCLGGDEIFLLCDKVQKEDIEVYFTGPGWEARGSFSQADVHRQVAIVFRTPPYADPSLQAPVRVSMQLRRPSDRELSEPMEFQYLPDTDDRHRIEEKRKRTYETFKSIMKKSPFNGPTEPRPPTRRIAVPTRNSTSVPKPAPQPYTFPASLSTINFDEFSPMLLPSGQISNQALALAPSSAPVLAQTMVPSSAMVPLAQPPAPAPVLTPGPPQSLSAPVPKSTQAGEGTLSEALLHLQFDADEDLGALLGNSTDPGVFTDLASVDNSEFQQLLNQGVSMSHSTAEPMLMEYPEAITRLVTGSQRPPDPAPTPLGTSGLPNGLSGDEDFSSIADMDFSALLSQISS
Outline: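 Cells at 7×10^4/well cultured 24 h, pretreated with 20 or 40 µM compound, then LPS 1 µg/mL for 3 h. Fixed in 4% formaldehyde, permeabilized with 0.3% Triton X-100, blocked with 5% BSA. Stained overnight with anti-p65, then Alexa Fluor 488 anti-rabbit; nuclei counterstained with DAPI and imaged.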

RAW264.7 [12] = assay: Antiinflammatory activity in mouse RAW264.7 cells assessed as inhibition of LPS-stimulated COX-2 production at 40 uM preincubated with compound followed by LPS stimulation measured after 24 hrs by Western blot relative to control; assay type: functional; outline: as §5
RAW264.7 [13] = assay: Antiinflammatory activity in mouse RAW264.7 cells assessed as inhibition of LPS-stimulated iNOS production at 40 uM preincubated with compound followed by LPS stimulation measured after 24 hrs by Western blot relative to control; assay type: functional; outline: as §5
[14] = biological target: Transcription factor p65 (Mus musculus) (UniProt Q04207); assay: Inhibition of LPS-induced NFkappaB p65 phosphorylation in mouse RAW264.7 cells preincubated with compound followed by LPS stimulation measured after 30 mins by Western blot; assay type: cell-based; outline: as §4
RAW264.7 [15] = assay: Inhibition of LPS-induced JNK phosphorylation in mouse RAW264.7 cells at 10 to 40 uM preincubated with compound followed by LPS stimulation measured after 30 mins by Western blot; assay type: cell-based; outline: as §4

SMILES	inhibition (RAW264.7 [1])	inhibition (RAW264.7 [2])	viability at 24 h, 40 µM [3]	viability at 24 h, 20 µM [4]	also measured
CCNC(=O)/C=C/[C@@]1(C)CC[C@]2(C)CC[C@]3(C)C(=CC(=O)[C@@H]4[C@@]5(C)CC[C@H](O)C(C)(C)[C@@H]5CC[C@]43C)[C@@H]2C1	Active	Active	92%	–	–
CC(=O)O[C@H]1CC[C@]2(C)[C@H]3C(=O)C=C4[C@@H]5C[C@@](C)(/C=C/C(=O)OCc6ccccc6)CC[C@]5(C)CC[C@@]4(C)[C@]3(C)CC[C@H]2C1(C)C	inactive	inactive	–	96.9%	–
Cc1cccc(NC(=O)/C=C/[C@@]2(C)CC[C@]3(C)CC[C@]4(C)C(=CC(=O)[C@@H]5[C@@]6(C)CC[C@H](O)C(C)(C)[C@@H]6CC[C@]54C)[C@@H]3C2)c1	inactive	inactive	99.3%	–	–
CCOC(=O)/C=C/[C@@]1(C)CC[C@]2(C)CC[C@]3(C)C(=CC(=O)[C@@H]4[C@@]5(C)CC[C@H](OC(C)=O)C(C)(C)[C@@H]5CC[C@]43C)[C@@H]2C1	–	–	–	94.3%	–
CNC(=O)/C=C/[C@@]1(C)CC[C@]2(C)CC[C@]3(C)C(=CC(=O)[C@@H]4[C@@]5(C)CC[C@H](O)C(C)(C)[C@@H]5CC[C@]43C)[C@@H]2C1	Active	Active	100%	–	–
CC1(C)[C@@H](O)CC[C@]2(C)[C@H]3C(=O)C=C4[C@@H]5C[C@@](C)(C(=O)O)CC[C@]5(C)CC[C@@]4(C)[C@]3(C)CC[C@@H]12 [ENOXOLONE]	Active	Active	102%	–	–
CC(O)CNC(=O)/C=C/[C@@]1(C)CC[C@]2(C)CC[C@]3(C)C(=CC(=O)[C@@H]4[C@@]5(C)CC[C@H](O)C(C)(C)[C@@H]5CC[C@]43C)[C@@H]2C1 (stereo not given in full)	Active	Active	–	91.4%	–
CC1(C)[C@@H](O)CC[C@]2(C)[C@H]3C(=O)C=C4[C@@H]5C[C@@](C)(/C=C/C(=O)NCCCN6CCOCC6)CC[C@]5(C)CC[C@@]4(C)[C@]3(C)CC[C@@H]12	Active	Active	99.8%	–	–
CN(C)C(=O)/C=C/[C@@]1(C)CC[C@]2(C)CC[C@]3(C)C(=CC(=O)[C@@H]4[C@@]5(C)CC[C@H](O)C(C)(C)[C@@H]5CC[C@]43C)[C@@H]2C1	Active	Active	99.5%	–	–
CC1(C)[C@@H](O)CC[C@]2(C)[C@H]3C(=O)C=C4[C@@H]5C[C@@](C)(/C=C/C(=O)N6CCOCC6)CC[C@]5(C)CC[C@@]4(C)[C@]3(C)CC[C@@H]12	inactive	inactive	97.5%	–	–
CC1(C)[C@@H](O)CC[C@]2(C)[C@H]3C(=O)C=C4[C@@H]5C[C@@](C)(/C=C/C(=O)NCCO)CC[C@]5(C)CC[C@@]4(C)[C@]3(C)CC[C@@H]12	Active	Active	–	93.6%	–
CC1(C)[C@@H](O)CC[C@]2(C)[C@H]3C(=O)C=C4[C@@H]5C[C@@](C)(/C=C/C(=O)NCCc6ccccc6)CC[C@]5(C)CC[C@@]4(C)[C@]3(C)CC[C@@H]12	inactive	inactive	–	93%	–
CCN1CCN(C(=O)/C=C/[C@@]2(C)CC[C@]3(C)CC[C@]4(C)C(=CC(=O)[C@@H]5[C@@]6(C)CC[C@H](O)C(C)(C)[C@@H]6CC[C@]54C)[C@@H]3C2)CC1	–	–	98.4%	–	IC50 (RAW264.7 [5]): 15.5 µM; inhibition (RAW264.7 [5]): Dose-dependent effect; inhibition (RAW264.7 [6]): Dose-dependent effect; inhibition at 40 µM (RAW264.7 [1]): > 70%
CC(C)NC(=O)/C=C/[C@@]1(C)CC[C@]2(C)CC[C@]3(C)C(=CC(=O)[C@@H]4[C@@]5(C)CC[C@H](O)C(C)(C)[C@@H]5CC[C@]43C)[C@@H]2C1	–	Active	97.6%	–	–
CC1(C)[C@@H](O)CC[C@]2(C)[C@H]3C(=O)C=C4[C@@H]5C[C@@](C)(/C=C/C(=O)O)CC[C@]5(C)CC[C@@]4(C)[C@]3(C)CC[C@@H]12	Active	Active	99.2%	–	–
CN1CCN(C(=O)/C=C/[C@@]2(C)CC[C@]3(C)CC[C@]4(C)C(=CC(=O)[C@@H]5[C@@]6(C)CC[C@H](O)C(C)(C)[C@@H]6CC[C@]54C)[C@@H]3C2)CC1	–	–	96.6%	–	inhibition [7]: inactive; IC50 (RAW264.7 [5]): 13.3 µM; inhibition (RAW264.7 [5]): Dose-dependent effect; inhibition (RAW264.7 [8]): Dose-dependent effect; inhibition (RAW264.7 [9]): Active; inhibition (RAW264.7 [10]): Dose-dependent effect; inhibition (RAW264.7 [6]): Dose-dependent effect; inhibition at 40 µM (RAW264.7 [1]): > 70%; inhibition [11]: Active; inhibition at 40 µM (RAW264.7 [12]): 55.6%; inhibition at 40 µM (RAW264.7 [13]): 76.9%; inhibition [14]: Dose-dependent effect; inhibition (RAW264.7 [15]): inactive
CC(C)N(C(=O)/C=C/[C@@]1(C)CC[C@]2(C)CC[C@]3(C)C(=CC(=O)[C@@H]4[C@@]5(C)CC[C@H](O)C(C)(C)[C@@H]5CC[C@]43C)[C@@H]2C1)C(C)C	–	Active	–	95.8%	–
CC1(C)[C@@H](O)CC[C@]2(C)[C@H]3C(=O)C=C4[C@@H]5C[C@@](C)(/C=C/C(=O)NNC(N)=O)CC[C@]5(C)CC[C@@]4(C)[C@]3(C)CC[C@@H]12	–	–	–	96.7%	–
CC1(C)[C@@H](O)CC[C@]2(C)[C@H]3C(=O)C=C4[C@@H]5C[C@@](C)(/C=C/C(=O)NCCCCl)CC[C@]5(C)CC[C@@]4(C)[C@]3(C)CC[C@@H]12	–	–	95%	–	–
CC1(C)[C@@H](O)CC[C@]2(C)[C@H]3C(=O)C=C4[C@@H]5C[C@@](C)(/C=C/C(=O)NNc6ccccc6)CC[C@]5(C)CC[C@@]4(C)[C@]3(C)CC[C@@H]12	inactive	inactive	–	94.8%	–
